The entries come from a sample that favours hits as a whole.
Pf Dd2 inh: inhibitors of Plasmodium falciparum Dd2 growth. P. falciparum Dd2 growth, SYBR Green, 72 h; stronger effect = lower value. AID 1159554. activity change, % at 10 µM. hit rate 2.3% among 94,000; in the data active = activity change below about -80%; inconclusive = no clear call, values can overlap the other calls
GASC1 inh: inhibitors of human demethylase GASC-1 KDM4C. Q9H3R0. GST-KDM4C 2-372, H3K9me3 peptide, LANCE TR-FRET. inhibition, % at 12.5 µM. hit rate 0.15% among 96,000;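 active = mean replicate inhibition above about 25%, with at least 55% of replicates also reaching it, limit read from the data, passing the limit was not always enough; inconclusive = only one of those two conditions met; inactive = neither condition met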
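Material: GST-tagged GASC-1 (JMJD2C) catalytic fragment, aa 2-372. Input: enzyme final amount 10 nM. Medium: HEPES buffer, pH 7.5, plus ascorbate. Reagent: H3K9me3 peptide substrate, Fe(II), 2-oxoglutarate. Doses: single dose. Times: reaction 30 min RT, detection step 1 h RT. Measured by: LANCE TR-FRET. Evaluation: Fall in 671/618 emission ratio as inhibition.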
IDH1 R132H inh: blocks human IDH1 R132H reductase activity; O75874; diaphorase/resazurin fluorescence, 60 min; inhibition, % at 10 µM; hit rate 0.18% among 70,000; in the data active = inhibition above about 34%; inconclusive = no clear call, values can overlap the other calls; inactive = below about 11%;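 also: 0% = DMSO and 100% = no enzyme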
Target sequence (O75874 whole entry R132H): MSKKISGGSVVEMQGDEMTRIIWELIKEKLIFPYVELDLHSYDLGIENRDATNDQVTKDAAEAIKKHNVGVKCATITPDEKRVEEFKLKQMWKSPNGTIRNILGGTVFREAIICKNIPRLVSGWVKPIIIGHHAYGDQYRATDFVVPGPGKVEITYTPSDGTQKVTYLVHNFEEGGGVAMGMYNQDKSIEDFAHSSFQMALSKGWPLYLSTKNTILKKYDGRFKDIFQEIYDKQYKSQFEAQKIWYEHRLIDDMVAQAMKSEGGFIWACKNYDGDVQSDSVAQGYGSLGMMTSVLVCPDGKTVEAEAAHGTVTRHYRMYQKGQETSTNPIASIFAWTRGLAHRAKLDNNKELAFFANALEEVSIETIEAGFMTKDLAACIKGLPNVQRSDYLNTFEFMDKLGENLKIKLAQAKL
Starred values were filed as active, the others as inactive.

Screening C[C@H]1CN([C@@H](C)CO)C(=O)c2cc(Br)cnc2O[C@@H]1CN(C)C(=O)NC1CCCCC1 returned Pf Dd2 inh 4 and GASC1 inh 0.
COc1ccccc1CN1C[C@@H]2N[C@H](C1)[C@@H]2c1ccc(-c2cccnc2)cc1 was read as Pf Dd2 inh -87* and GASC1 inh 0.
C[C@H]1CN([C@@H](C)CO)C(=O)c2cc(NC(=O)Cc3ccccc3)ccc2O[C@H]1CN(C)C(=O)Nc1cccc2ccccc12 was read as Pf Dd2 inh -2, GASC1 inh -1 and IDH1 R132H inh 0.
CO[C@@H]1CN(C)C(=O)c2ccc(NC(=O)Nc3ccccc3Cl)cc2OC[C@@H](C)N(C)C[C@H]1C was read as Pf Dd2 inh -87*, GASC1 inh 1 and IDH1 R132H inh -1.
Screening CCCN(C)C[C@@H]1Oc2ncc(C#Cc3cccc(OC)c3)cc2C(=O)N([C@H](C)CO)C[C@@H]1C returned Pf Dd2 inh -45 and GASC1 inh -2.
For C[C@H]1CCCCO[C@H](CN(C)C(=O)CCCN(C)C)[C@@H](C)CN([C@@H](C)CO)C(=O)c2cc(NC(=O)Nc3ccc(C(F)(F)F)cc3)ccc2O1 the results were Pf Dd2 inh -38 and GASC1 inh 1.
Screening COc1ccccc1NC(=O)N1CC(=O)N2[C@H](CO)[C@H](c3ccc(-c4ccc(C)cc4)cc3)[C@@H]2C1 returned Pf Dd2 inh -2 and GASC1 inh 2.
Screening Cc1cc(C)cc(NC(=O)c2ccc(NS(=O)(=O)c3cccc4cccnc34)cc2)c1 returned IDH1 R132H inh 1.
Screening COc1cc(-c2nnc(SCC(=O)c3ccc(-c4ccccc4)cc3)n2C)cc(OC)c1OC returned IDH1 R132H inh 0.
O=C(CC1NCCNC1=O)Nc1cccc(C(F)(F)F)c1 (stereo not given) was read as IDH1 R132H inh 0.
Screening COc1ccc(NC(=O)Nc2ccc3c(c2)C(=O)N([C@H](C)CO)C[C@H](C)[C@@H](CN(C)Cc2ccc(Cl)c(Cl)c2)OCCCC[C@@H](C)O3)cc1 returned Pf Dd2 inh -1 and IDH1 R132H inh 1.
COCC(=O)Nc1ccc2c(c1)[C@H]1C[C@H](CC(=O)NCC3CC3)O[C@@H](CO)[C@H]1O2 was read as Pf Dd2 inh 12, GASC1 inh 6 and IDH1 R132H inh 0.
Screening C[C@@H]1CCCCO[C@H](CN(C)S(=O)(=O)c2ccc(Cl)cc2)[C@@H](C)CN([C@@H](C)CO)C(=O)c2cc(NC(=O)Nc3cccc4ccccc34)ccc2O1 returned Pf Dd2 inh -81* and GASC1 inh 0.
For CC(C)CC#Cc1ccc2c(c1)O[C@H](CN(C)C(=O)c1cccnc1)[C@@H](C)CN([C@@H](C)CO)S2(=O)=O the results were Pf Dd2 inh -22, GASC1 inh 3 and IDH1 R132H inh 0.
`CO[C@@H]1CN(C)C(=O)c2cc(NC(=O)Nc3ccccc3F)ccc2OC[C@@H](C)N(Cc2ccccc2F)C[C@H]1C` gave Pf Dd2 inh -66, GASC1 inh 2 and IDH1 R132H inh 0.
For C[C@@H]1CN([C@H](C)CO)C(=O)Cc2cc(NC(=O)Nc3ccc(F)cc3)ccc2O[C@H]1CN(C)Cc1ccc(C(=O)Nc2ccccc2N)cc1 the results were Pf Dd2 inh -39 and GASC1 inh -2.
`C[C@H](CO)N1C[C@H](C)[C@H](CN(C)C(=O)[C@H](C)c2ccccc2)OCc2ccccc2-c2c(n(C)c3ccccc23)C1=O` gave Pf Dd2 inh -91* and GASC1 inh 0.
For CCS(=O)(=O)N1CC2(C1)[C@@H](c1ccccc1)[C@H](CO)N2Cc1ccc(F)cc1 the results were Pf Dd2 inh -83* and GASC1 inh 1.
Screening CN(C)C(=O)c1ccc(-c2cccc(-c3nc(C(=O)NC4CCCCC4)cc4c3[C@@H](CCO)N([S@](=O)C(C)(C)C)C4)c2)cc1 returned Pf Dd2 inh -74 and IDH1 R132H inh 0.
Screening C[C@@H]1CN([C@H](C)CO)C(=O)c2cc(NC(=O)CCC(F)(F)F)ccc2O[C@@H]1CN(C)S(=O)(=O)c1cn(C)cn1 returned Pf Dd2 inh 15, GASC1 inh 0 and IDH1 R132H inh 2.
`Cc1ccc(S(=O)(=O)N[C@H]2C=C[C@@H](CC(=O)NCc3ccccc3F)O[C@@H]2CO)cc1` gave Pf Dd2 inh 22, GASC1 inh 0 and IDH1 R132H inh 0.
COc1ccccc1-c1ccc2n(c1=O)C[C@@H]1[C@@H](CO)[C@H](C(=O)N(C)C)N(CC3CCOCC3)[C@H]21 was read as Pf Dd2 inh -3 and GASC1 inh 0.
Screening CCC(=O)N(C)C[C@H]1Oc2cc(C#Cc3ccccc3)ccc2S(=O)(=O)N([C@H](C)CO)C[C@H]1C returned Pf Dd2 inh -67, GASC1 inh -3 and IDH1 R132H inh 0.
`C[C@H]1CCCCO[C@@H](CN(C)C(=O)Nc2ccc(C(F)(F)F)cc2)[C@@H](C)CN([C@@H](C)CO)C(=O)c2cc(NC(=O)c3ccncc3)ccc2O1` gave Pf Dd2 inh -83*, GASC1 inh -2 and IDH1 R132H inh 3.
`C[C@@H]1CCCCO[C@@H](CN(C)C(=O)Nc2ccc3c(c2)OCO3)[C@@H](C)CN([C@@H](C)CO)C(=O)c2cc(NC(=O)Nc3cccc4ccccc34)ccc2O1` gave Pf Dd2 inh -91*, GASC1 inh -1 and IDH1 R132H inh 0.
For C[C@H]1CCCCO[C@@H](CN(C)C(=O)C2CCCCC2)[C@@H](C)CN([C@@H](C)CO)C(=O)c2cc(NC(=O)Nc3ccc(F)cc3)ccc2O1 the results were Pf Dd2 inh -85* and GASC1 inh -2.
For COc1ccc(S(=O)(=O)N(C)C[C@H]2OCCCC[C@@H](C)Oc3ccc(NC(=O)Cc4ccccc4)cc3C(=O)N([C@@H](C)CO)C[C@H]2C)cc1 the results were Pf Dd2 inh -71, GASC1 inh -2 and IDH1 R132H inh 1.
`C[C@@H]1CCCCO[C@@H](CN(C)Cc2ccc(C(=O)O)cc2)[C@H](C)CN([C@H](C)CO)C(=O)c2cc(NC(=O)CCCN(C)C)ccc2O1` gave Pf Dd2 inh 11, GASC1 inh 3 and IDH1 R132H inh -11.
For C[C@H](CO)N1C[C@H](C)[C@H](CN(C)Cc2ccccc2)OCc2ccccc2-c2ccccc2C1=O the results were Pf Dd2 inh -15, GASC1 inh -1 and IDH1 R132H inh -2.
C[C@H]1CN([C@@H](C)CO)C(=O)c2cccc(NC(=O)Nc3ccc(F)cc3)c2O[C@H]1CN(C)Cc1ccc(C(=O)Nc2ccccc2N)cc1 was read as Pf Dd2 inh -71 and GASC1 inh -2.
For C[C@@H]1CN([C@H](C)CO)S(=O)(=O)c2ccc(C#Cc3ccncc3)cc2O[C@@H]1CN(C)C(=O)C1CC1 the results were Pf Dd2 inh -25, GASC1 inh 1 and IDH1 R132H inh -5.
`C[C@@H]1CN([C@@H](C)CO)C(=O)c2cccc(NC(=O)c3ccc(-c4nccs4)cc3)c2O[C@@H]1CN(C)C(=O)Nc1cccc2ccccc12` gave Pf Dd2 inh -86*, GASC1 inh -1 and IDH1 R132H inh 1.
COc1ccc(S(=O)(=O)N[C@@H]2CC[C@H](CCn3cc(-c4ccccc4F)nn3)O[C@@H]2CO)cc1 was read as Pf Dd2 inh -92*, GASC1 inh -1 and IDH1 R132H inh 0.

Bioassay records deposited in PubChem BioAssay by Broad Institute.
